Measurements as given in ChEMBL document CHEMBL1765045, “Fine-tuning the selectivity of aldosterone synthase inhibitors: structure-activity and structure-selectivity insights from studies of heteroaryl substituted 1,2,5,6-tetrahydropyrrolo[3,2,1-ij]quinolin-4-one derivatives” (J Med Chem, 2011).

What follows are compounds tested against T1, Cytochrome P450 11B2, mitochondrial (Homo sapiens, UniProt P19099) (assay: Inhibition of human CYP11B2 expressed in hamster V79 MZh cells assessed as conversion of [4-14C]-11-deoxycorticosterone substrate by HPTLC assay).
T1 sequence (P19099 whole entry): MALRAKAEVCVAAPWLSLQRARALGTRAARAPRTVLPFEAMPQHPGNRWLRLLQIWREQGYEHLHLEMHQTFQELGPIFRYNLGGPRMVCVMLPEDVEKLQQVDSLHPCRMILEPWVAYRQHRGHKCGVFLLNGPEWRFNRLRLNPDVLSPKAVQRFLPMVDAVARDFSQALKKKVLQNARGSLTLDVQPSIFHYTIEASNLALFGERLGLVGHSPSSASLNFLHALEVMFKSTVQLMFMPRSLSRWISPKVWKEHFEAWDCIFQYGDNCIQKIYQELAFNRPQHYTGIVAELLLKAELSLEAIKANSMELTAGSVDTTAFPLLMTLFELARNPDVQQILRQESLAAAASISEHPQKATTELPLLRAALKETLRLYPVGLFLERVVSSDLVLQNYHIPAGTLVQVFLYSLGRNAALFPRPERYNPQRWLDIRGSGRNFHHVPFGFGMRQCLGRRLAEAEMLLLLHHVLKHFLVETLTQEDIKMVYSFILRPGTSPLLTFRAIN
Assay type: cell-based
Method in brief: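 Hamster V79 MZh fibroblasts expressing human CYP11B2 incubated with [4-14C]-11-deoxycorticosterone (100 nM) and inhibitor at ≥3 concentrations; reaction stopped with ethyl acetate, steroids extracted after shaking and centrifugation (10000g, 2 min). Substrate conversion read by HPTLC with phosphoimaging.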

IC50 [nM]	SMILES
0.6	COc1cncc(-c2cc3c4c(c2)CCN4C(=O)CC3)c1
1.1	O=C1CCc2cc(-c3cccnc3)cc3c2N1CC3
2.4	O=C1CCc2cc(-c3cccnc3)cc3c2N1CCC3
1.4	O=C1CCc2cc(-c3cncc(-c4cccc(F)c4)c3)cc3c2N1CC3

Each compound was assayed against T2, Cytochrome P450 11B1, mitochondrial (Homo sapiens, UniProt P15538) (assay: Inhibition of human CYP11B1 expressed in hamster V79 MZh cells assessed as conversion of [4-14C]-11-deoxycorticosterone substrate by HPTLC assay).
T2 sequence (P15538 whole entry): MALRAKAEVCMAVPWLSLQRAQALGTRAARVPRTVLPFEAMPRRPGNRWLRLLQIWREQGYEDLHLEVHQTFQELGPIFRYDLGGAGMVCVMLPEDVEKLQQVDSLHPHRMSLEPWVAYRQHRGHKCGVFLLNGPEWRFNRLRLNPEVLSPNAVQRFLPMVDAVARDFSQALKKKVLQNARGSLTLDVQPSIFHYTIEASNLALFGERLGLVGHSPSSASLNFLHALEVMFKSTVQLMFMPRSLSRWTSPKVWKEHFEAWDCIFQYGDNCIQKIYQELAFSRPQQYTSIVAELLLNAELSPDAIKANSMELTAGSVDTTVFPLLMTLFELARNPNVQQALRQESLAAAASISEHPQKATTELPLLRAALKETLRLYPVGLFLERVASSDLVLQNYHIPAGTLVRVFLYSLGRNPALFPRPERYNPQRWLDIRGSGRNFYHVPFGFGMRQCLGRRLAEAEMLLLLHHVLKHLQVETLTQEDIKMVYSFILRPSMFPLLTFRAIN
Assay type: cell-based
Method in brief: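 V79 MZh hamster fibroblasts stably expressing human CYP11B1 or CYP11B2 incubated with [4-14C]-11-deoxycorticosterone, 100 nM, plus inhibitor at ≥3 concentrations. Reaction stopped with ethyl acetate, steroids extracted into the organic phase, and substrate conversion quantified by HPTLC with phosphoimaging. IC50 is the mean of at least three experiments.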

IC50 [nM]	SMILES
247	COc1cncc(-c2cc3c4c(c2)CCN4C(=O)CC3)c1
715	O=C1CCc2cc(-c3cccnc3)cc3c2N1CC3
2300	O=C1CCc2cc(-c3cccnc3)cc3c2N1CCC3
490	O=C1CCc2cc(-c3cncc(-c4cccc(F)c4)c3)cc3c2N1CC3

These compounds were tested against T3, CYP3A4 (Homo sapiens, UniProt P08684) (assay: Inhibition of human CYP3A4 expressed in baculovirus-infected insect microsomes at 10 uM).
T3 sequence (P08684 whole entry): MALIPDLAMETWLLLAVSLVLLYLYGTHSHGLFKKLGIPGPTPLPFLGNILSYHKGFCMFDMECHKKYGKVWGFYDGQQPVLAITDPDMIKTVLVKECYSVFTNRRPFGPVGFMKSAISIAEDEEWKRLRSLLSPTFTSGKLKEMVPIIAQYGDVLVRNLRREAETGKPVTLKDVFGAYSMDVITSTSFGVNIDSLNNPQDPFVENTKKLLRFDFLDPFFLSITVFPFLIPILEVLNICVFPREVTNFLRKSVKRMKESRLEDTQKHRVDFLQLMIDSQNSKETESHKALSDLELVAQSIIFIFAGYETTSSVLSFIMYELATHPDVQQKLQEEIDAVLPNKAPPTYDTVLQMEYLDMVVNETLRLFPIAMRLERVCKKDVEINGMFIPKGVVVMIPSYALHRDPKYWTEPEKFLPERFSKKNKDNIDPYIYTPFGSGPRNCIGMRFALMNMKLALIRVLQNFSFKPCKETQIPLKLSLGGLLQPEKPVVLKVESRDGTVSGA
Assay type: ADME, Microsome
Method in brief: (§1)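 Recombinant human CYP1A2, 2B6, 2C9, 2C19, 2D6 or 3A4 in baculovirus-infected insect microsomes (Supersomes), run per manufacturer's protocol. Inhibitor at 1 and 10 μM; percent inhibition is the mean of two experiments.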

inhibition at 10 µM [%]	SMILES
19	COc1cncc(-c2cc3c4c(c2)CCN4C(=O)CC3)c1
< 5	O=C1CCc2cc(-c3cccnc3)cc3c2N1CC3
21	O=C1CCc2cc(-c3cccnc3)cc3c2N1CCC3
43	O=C1CCc2cc(-c3cncc(-c4cccc(F)c4)c3)cc3c2N1CC3

What follows are compounds tested against T3, CYP3A4 (assay: Inhibition of human CYP3A4 expressed in baculovirus-infected insect microsomes at 1 uM).
Assay type: ADME, Microsome
Method in brief: as §1

inhibition at 1 µM [%]	SMILES
14	COc1cncc(-c2cc3c4c(c2)CCN4C(=O)CC3)c1
< 5	O=C1CCc2cc(-c3cccnc3)cc3c2N1CC3
6	O=C1CCc2cc(-c3cccnc3)cc3c2N1CCC3
37	O=C1CCc2cc(-c3cncc(-c4cccc(F)c4)c3)cc3c2N1CC3

These compounds were tested against T4, CYP2D6 (Homo sapiens, UniProt P10635) (assay: Inhibition of human CYP2D6 expressed in baculovirus-infected insect microsomes at 10 uM).
T4 sequence (P10635 whole entry): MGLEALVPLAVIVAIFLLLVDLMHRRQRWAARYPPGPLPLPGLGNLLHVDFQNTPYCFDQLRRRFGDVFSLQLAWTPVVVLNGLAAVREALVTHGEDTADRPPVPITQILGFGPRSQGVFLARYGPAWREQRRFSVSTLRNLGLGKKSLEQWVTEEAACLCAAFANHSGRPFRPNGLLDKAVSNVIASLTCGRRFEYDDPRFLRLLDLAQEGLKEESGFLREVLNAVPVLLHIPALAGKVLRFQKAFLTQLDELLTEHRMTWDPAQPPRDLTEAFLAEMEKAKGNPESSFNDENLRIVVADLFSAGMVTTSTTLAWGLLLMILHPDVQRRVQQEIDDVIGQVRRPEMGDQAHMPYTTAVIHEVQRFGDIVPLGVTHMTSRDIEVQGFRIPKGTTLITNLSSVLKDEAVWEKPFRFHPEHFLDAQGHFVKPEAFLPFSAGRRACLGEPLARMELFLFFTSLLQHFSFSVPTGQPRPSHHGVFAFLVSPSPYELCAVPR
Assay type: ADME, Microsome
Method in brief: as §1

inhibition at 10 µM [%]	SMILES
13	COc1cncc(-c2cc3c4c(c2)CCN4C(=O)CC3)c1
< 5	O=C1CCc2cc(-c3cccnc3)cc3c2N1CC3
9	O=C1CCc2cc(-c3cncc(-c4cccc(F)c4)c3)cc3c2N1CC3

Each compound was assayed against T4, CYP2D6 (assay: Inhibition of human CYP2D6 expressed in baculovirus-infected insect microsomes at 1 uM).
Assay type: ADME, Microsome
Method in brief: as §1

inhibition at 1 µM [%]	SMILES
9	COc1cncc(-c2cc3c4c(c2)CCN4C(=O)CC3)c1
< 5	O=C1CCc2cc(-c3cccnc3)cc3c2N1CC3
< 5	O=C1CCc2cc(-c3cncc(-c4cccc(F)c4)c3)cc3c2N1CC3

Each compound was assayed against CYP2C19 (Homo sapiens, UniProt P33261) (assay: Inhibition of human CYP2C19 expressed in baculovirus-infected insect microsomes at 10 uM).
Sequence of CYP2C19 (P33261 whole entry): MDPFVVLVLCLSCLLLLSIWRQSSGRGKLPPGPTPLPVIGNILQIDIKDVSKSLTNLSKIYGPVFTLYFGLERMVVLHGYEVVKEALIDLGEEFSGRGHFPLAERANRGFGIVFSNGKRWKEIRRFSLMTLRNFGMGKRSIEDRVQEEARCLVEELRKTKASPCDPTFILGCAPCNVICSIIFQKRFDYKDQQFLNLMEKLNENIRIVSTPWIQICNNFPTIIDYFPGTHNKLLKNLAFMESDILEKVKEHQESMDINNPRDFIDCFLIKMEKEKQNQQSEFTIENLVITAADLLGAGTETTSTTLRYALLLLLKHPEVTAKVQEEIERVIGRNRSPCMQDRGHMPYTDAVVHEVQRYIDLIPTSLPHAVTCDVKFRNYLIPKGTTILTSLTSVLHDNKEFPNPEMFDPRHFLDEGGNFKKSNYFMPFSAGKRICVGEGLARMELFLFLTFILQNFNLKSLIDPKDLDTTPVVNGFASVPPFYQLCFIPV
Assay type: ADME, Microsome
Method in brief: as §1

inhibition at 10 µM [%]	SMILES
30	COc1cncc(-c2cc3c4c(c2)CCN4C(=O)CC3)c1
< 5	O=C1CCc2cc(-c3cccnc3)cc3c2N1CC3
44	O=C1CCc2cc(-c3cccnc3)cc3c2N1CCC3
21	O=C1CCc2cc(-c3cncc(-c4cccc(F)c4)c3)cc3c2N1CC3

What follows are compounds tested against T5, CYP2C9 (Homo sapiens, UniProt P11712) (assay: Inhibition of human CYP2C9 expressed in baculovirus-infected insect microsomes at 10 uM).
T5 sequence (P11712 whole entry): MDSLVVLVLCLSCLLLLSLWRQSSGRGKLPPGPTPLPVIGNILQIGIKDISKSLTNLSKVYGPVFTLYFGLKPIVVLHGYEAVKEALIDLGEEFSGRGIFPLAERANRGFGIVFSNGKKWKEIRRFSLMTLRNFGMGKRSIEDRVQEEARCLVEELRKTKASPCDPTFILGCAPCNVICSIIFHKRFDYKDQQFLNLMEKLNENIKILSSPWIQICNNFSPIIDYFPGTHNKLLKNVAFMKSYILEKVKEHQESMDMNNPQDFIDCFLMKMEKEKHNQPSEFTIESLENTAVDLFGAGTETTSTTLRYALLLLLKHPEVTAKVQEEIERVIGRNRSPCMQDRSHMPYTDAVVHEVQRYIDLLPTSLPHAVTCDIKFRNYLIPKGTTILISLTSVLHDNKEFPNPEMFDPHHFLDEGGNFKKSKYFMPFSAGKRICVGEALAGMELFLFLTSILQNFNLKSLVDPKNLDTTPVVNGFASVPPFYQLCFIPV
Assay type: ADME, Microsome
Method in brief: as §1

inhibition at 10 µM [%]	SMILES
42	COc1cncc(-c2cc3c4c(c2)CCN4C(=O)CC3)c1
41	O=C1CCc2cc(-c3cccnc3)cc3c2N1CC3
40	O=C1CCc2cc(-c3cccnc3)cc3c2N1CCC3
79	O=C1CCc2cc(-c3cncc(-c4cccc(F)c4)c3)cc3c2N1CC3

These compounds were tested against T5, CYP2C9 (assay: Inhibition of human CYP2C9 expressed in baculovirus-infected insect microsomes at 1 uM).
Assay type: ADME, Microsome
Method in brief: as §1

inhibition at 1 µM [%]	SMILES
23	COc1cncc(-c2cc3c4c(c2)CCN4C(=O)CC3)c1
6	O=C1CCc2cc(-c3cccnc3)cc3c2N1CC3
19	O=C1CCc2cc(-c3cccnc3)cc3c2N1CCC3
39	O=C1CCc2cc(-c3cncc(-c4cccc(F)c4)c3)cc3c2N1CC3

Each compound was assayed against T6, CYP2B6 (Homo sapiens, UniProt P20813) (assay: Inhibition of human CYP2B6 expressed in baculovirus-infected insect microsomes at 10 uM).
T6 sequence (P20813 whole entry): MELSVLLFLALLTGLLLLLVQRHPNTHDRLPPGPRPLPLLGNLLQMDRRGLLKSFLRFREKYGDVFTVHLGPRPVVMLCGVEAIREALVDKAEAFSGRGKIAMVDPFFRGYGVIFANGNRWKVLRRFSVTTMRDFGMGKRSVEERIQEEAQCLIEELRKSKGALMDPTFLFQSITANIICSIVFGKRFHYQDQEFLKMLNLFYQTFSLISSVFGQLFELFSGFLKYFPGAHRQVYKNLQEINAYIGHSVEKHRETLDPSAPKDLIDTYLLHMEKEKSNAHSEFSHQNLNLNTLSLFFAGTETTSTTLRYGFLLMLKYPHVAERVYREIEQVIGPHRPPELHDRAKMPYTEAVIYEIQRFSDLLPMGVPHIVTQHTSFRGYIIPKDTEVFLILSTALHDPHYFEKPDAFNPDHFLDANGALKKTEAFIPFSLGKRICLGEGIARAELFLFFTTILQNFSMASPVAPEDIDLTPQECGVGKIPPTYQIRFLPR
Assay type: ADME, Microsome
Method in brief: as §1

inhibition at 10 µM [%]	SMILES
8	COc1cncc(-c2cc3c4c(c2)CCN4C(=O)CC3)c1
< 5	O=C1CCc2cc(-c3cccnc3)cc3c2N1CC3
36	O=C1CCc2cc(-c3cccnc3)cc3c2N1CCC3
13	O=C1CCc2cc(-c3cncc(-c4cccc(F)c4)c3)cc3c2N1CC3

These compounds were tested against T7, CYP1A2 (Homo sapiens, UniProt P05177) (assay: Inhibition of human CYP1A2 expressed in baculovirus-infected insect microsomes at 10 uM).
T7 sequence (P05177 whole entry): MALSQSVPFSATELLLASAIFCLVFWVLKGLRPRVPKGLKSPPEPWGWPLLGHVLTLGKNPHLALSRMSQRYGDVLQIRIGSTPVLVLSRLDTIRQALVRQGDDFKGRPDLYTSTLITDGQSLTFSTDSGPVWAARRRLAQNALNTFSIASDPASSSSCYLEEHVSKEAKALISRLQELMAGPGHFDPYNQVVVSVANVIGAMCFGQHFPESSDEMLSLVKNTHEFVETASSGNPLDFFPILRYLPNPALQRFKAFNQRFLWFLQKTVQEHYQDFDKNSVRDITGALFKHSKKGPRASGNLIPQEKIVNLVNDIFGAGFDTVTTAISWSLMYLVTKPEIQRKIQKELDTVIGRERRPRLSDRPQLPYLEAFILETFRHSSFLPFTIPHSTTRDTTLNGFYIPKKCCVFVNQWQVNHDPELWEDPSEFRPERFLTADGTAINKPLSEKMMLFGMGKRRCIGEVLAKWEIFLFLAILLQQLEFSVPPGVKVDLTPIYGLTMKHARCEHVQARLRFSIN
Assay type: ADME, Microsome
Method in brief: as §1

inhibition at 10 µM [%]	SMILES
72	COc1cncc(-c2cc3c4c(c2)CCN4C(=O)CC3)c1
43	O=C1CCc2cc(-c3cccnc3)cc3c2N1CC3
83	O=C1CCc2cc(-c3cccnc3)cc3c2N1CCC3
38	O=C1CCc2cc(-c3cncc(-c4cccc(F)c4)c3)cc3c2N1CC3

The compounds below were run against T7, CYP1A2 (assay: Inhibition of human CYP1A2 expressed in baculovirus-infected insect microsomes at 1 uM).
Assay type: ADME, Microsome
Method in brief: as §1

inhibition at 1 µM [%]	SMILES
37	COc1cncc(-c2cc3c4c(c2)CCN4C(=O)CC3)c1
8	O=C1CCc2cc(-c3cccnc3)cc3c2N1CC3
41	O=C1CCc2cc(-c3cccnc3)cc3c2N1CCC3
9	O=C1CCc2cc(-c3cncc(-c4cccc(F)c4)c3)cc3c2N1CC3
